Published values pooled from the literature.
Cell line: NCI-H460
Read-out: cell growth or viability

SMILES	assay	conditions	IC50
COc1cc(CNC(=O)CCCC/C=C/C(C)C)ccc1OCc1cn(-c2ccc(C(F)(F)F)cc2)nn1	SRB		6.65 µM
CC(=O)c1ccc(N=Nc2c(C(=O)O)cc(O)c(O)c2O)cc1	MTT		13.6 µM
CCC(=O)Nc1cc(Nc2nc(N3CCc4sccc4C3)c3cccnc3n2)c(OC)cc1N1CCN(C(C)=O)CC1	MTT		> 50 µM
COc1ccc(C/C=C/c2ccc(O)c(OC)c2)cc1	MTT	24 h	12.3 µg/mL
COc1cc([C@@H]2c3cc4c(cc3[C@@H](O[C@@H]3O[C@@H]5CO[C@@H](C)O[C@H]5[C@H](O)[C@H]3O)[C@H]3COC(=O)[C@H]23)OCO4)cc(OC)c1O	MTT	72 h	0.83 µM
CC(=O)O[C@H]1CC[C@]2(C)[C@H]3CC=C4[C@@H]5CC(C)(C)CC[C@]5(C)CC[C@@]4(C)[C@]3(C)CC[C@H]2C1(C)C		48 h	10.6 µM
CCN1CCN(Cc2ccc(Nc3ncc(F)c(-c4cc(F)c5nc(C)n(C(C)C)c5c4)n3)nc2)CC1	CCK-8		0.962 µM
O=C(O)/C=C/c1ccc(O)cc1	MTT		> 50 µM
COc1cc(N(C)CCN(C)C)c(NC(=O)/C=C/C(C)C)cc1Nc1nc(Nc2cnn(C)c2)c2sccc2n1	MTT		2.25 µM
C#Cc1cccc(Nc2ncnc3cc(OCCOC)c(OCCOC)cc23)c1	MTT		0.04 µM
Cc1ccc(-c2ccc(CCCN(O)C(=O)CP(=O)(O)O)cc2)cc1	MTT	96 h	229 µM
C=CC(=O)Nc1cc(Nc2nc(N3CCc4sccc4C3)c3cccnc3n2)c(OC)cc1N1CCN(CC)CC1	MTT		0.652 µM
COc1cc(/C=C/Cc2ccc(O)c(OC)c2)cc(OC)c1	MTT	24 h	16.1 µg/mL
COc1ccc(-c2cc(=O)c3c(O)c(OC)c(OC)cc3o2)cc1O		48 h	37.5 µM
COc1cc(CNC(=O)CCCC/C=C/C(C)C)ccc1O	SRB		30.7 µM
CCC(=O)Nc1cc(Nc2nc(N3CCc4sccc4C3)c3cccnc3n2)c(OC)cc1N1CCC(N(C)C)CC1	MTT		2.46 µM
COc1cc(Nc2nccc(-c3cnn4nc(OC)ccc34)n2)cc(C(F)(F)F)c1	ATP luminescence		0.33 µM
O=C1NC(=NCc2cccs2)S/C1=C\c1ccc2ncccc2c1			> 10 µM
Cc1ccc(-c2ccc(O)cc2)c(C(=C2C=CC(=O)C=C2)c2ccc(O)cc2)c1C#Cc1ccc(O)cc1	MTT	48 h	15.5 µM
CCC(=O)Nc1cc(Nc2nc(N3CCc4sccc4C3)c3cccnc3n2)c(OC)cc1N1CCSCC1	MTT		14.3 µM
COC/C(=C/Cc1ccc(OC)cc1)c1ccc(OC)cc1	MTT	24 h	75.4 µg/mL
CC[C@@]1(O)C(=O)OCc2c1cc1n(c2=O)Cc2cc3ccccc3nc2-1		72 h	< 0.01 µM
COc1cc(N(C)CCN(C)C)c(NC(=O)C=C(C)C)cc1Nc1nc(N2CCc3sccc3C2)c2sccc2n1	MTT		0.533 µM
COc1cc(/C=C/Cc2ccc(O)c(OC)c2)ccc1O	MTT	24 h	17.5 µg/mL
CC(=O)c1cccc(N=Nc2c(C(=O)O)cc(O)c(O)c2O)c1	MTT		9.5 µM
CCC(=O)Nc1cc(Nc2nc(N3CCOCC3)c3sccc3n2)c(OC)cc1N(C)CCN(C)C	MTT		> 50 µM
OC/C(=C/Cc1ccc(O)cc1)c1ccc(O)cc1	MTT	24 h	44.9 µg/mL
CCC(=O)Nc1cc(Nc2nc(N3CCc4sccc4C3)c3cccnc3n2)c(OC)cc1N1CCN(CC)CC1	MTT		1.16 µM
COc1ccc(C/C=C/c2ccc(O)cc2)cc1	MTT	24 h	14.1 µg/mL
